tested on: Aorta; assay: Vasorelaxant activity in Wistar rat thoracic aortic ring assessed as inhibition of norepinephrine hydrochloride-induced contraction; type: functional, tissue-based
How it was run: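 Isolated thoracic aortic rings from male Wistar rats, stabilised at 2 g resting tension for 2 h. Controls used DMSO alone at matching concentrations. IC50 is the concentration giving 50% reduction of maximal norepinephrine contracture, from a best-fit line.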

| IC50 [µM] | SMILES |
| --- | --- |
| 325 | COc1ccc(C2C(c3ccccc3)=NN(c3cccc(Cl)c3)C23C(=O)OC(C)(C)OC3=O)cc1 (stereo unspecified) |
| 719 | Cc1ccc(C2C(c3ccccc3)=NN(c3ccccc3)C23C(=O)OC(C)(C)OC3=O)o1 (stereo unspecified) |
| 500 | COc1ccc(C2C(c3ccccc3)=NN(c3ccccc3)C23C(=O)OC(C)(C)OC3=O)cc1 (stereo unspecified) |
| 1470 | CC1(C)OC(=O)C2(C(=O)O1)C(c1ccc(F)cc1)C(c1ccccc1)=NN2c1ccccc1 (stereo unspecified) |
| 585 | CC1(C)OC(=O)C2(C(=O)O1)C(c1cccs1)C(c1ccccc1)=NN2c1ccccc1 (stereo unspecified) |
| 643 | CC1(C)OC(=O)C2(C(=O)O1)C(c1ccc(F)cc1)C(c1ccccc1)=NN2c1cccc(Cl)c1 (stereo unspecified) |
| 430 | CN(C)c1ccc(C2C(c3ccccc3)=NN(c3cccc(Cl)c3)C23C(=O)OC(C)(C)OC3=O)cc1 (stereo unspecified) |
| 590 | CC1(C)OC(=O)C2(C(=O)O1)C(c1ccc(Cl)cc1)C(c1ccccc1)=NN2c1ccccc1 (stereo unspecified) |
| 321 | CC1(C)OC(=O)C2(C(=O)O1)C(c1cccs1)C(c1ccccc1)=NN2c1cccc(Cl)c1 (stereo unspecified) |
| 448 | CC1(C)OC(=O)C2(C(=O)O1)C(c1ccc(Cl)cc1)C(c1ccccc1)=NN2c1cccc(Cl)c1 (stereo unspecified) |
| 729 | Cc1ccc(C2C(c3ccccc3)=NN(c3cccc(Cl)c3)C23C(=O)OC(C)(C)OC3=O)o1 (stereo unspecified) |

— ChEMBL document CHEMBL1240461, “Regioselective synthesis and molecular modeling study of vasorelaxant active 7,9-dioxa-1,2-diaza-spiro[4.5]dec-2-ene-6,10-diones” (Eur J Med Chem, 2010)
